Bioassay records from PubChem.
OX1R antag-1 – antagonists of human orexin 1 receptor; 330,000 compounds, 0.43% hits; O43613; AID 434989; inhibition, % at 5 µM; CHO/OX1R cells, Fluo-8 calcium fluorescence, orexin A;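 active = inhibition above its plate's threshold, mean inhibition of all tested compounds on the plate plus 3 SD, cut at about 37% in these data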;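 also: 0% = orexin A challenge wells and 100% = SB-334867-A antagonist wells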
Target sequence (O43613 whole entry, looked up): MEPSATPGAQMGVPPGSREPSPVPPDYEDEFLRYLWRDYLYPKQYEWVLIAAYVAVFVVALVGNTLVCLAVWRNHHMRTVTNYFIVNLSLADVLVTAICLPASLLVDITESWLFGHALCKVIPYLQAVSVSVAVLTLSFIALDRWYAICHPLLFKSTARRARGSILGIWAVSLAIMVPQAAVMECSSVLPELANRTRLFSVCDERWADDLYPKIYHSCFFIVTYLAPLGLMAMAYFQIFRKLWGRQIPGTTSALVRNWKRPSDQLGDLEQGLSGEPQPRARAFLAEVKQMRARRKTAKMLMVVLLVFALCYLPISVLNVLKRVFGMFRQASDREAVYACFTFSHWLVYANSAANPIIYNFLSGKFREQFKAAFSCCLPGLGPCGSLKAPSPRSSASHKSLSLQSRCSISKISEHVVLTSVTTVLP
TAAR1 ag – human TAAR1 agonism; Q96RJ0; CHO RD-HGA16 TAAR1, Fluo-8 calcium fluorescence; vehicle wells 0%, saturating PEA agonist 100%; activation, % at 3 µM; 360,000 compounds, 0.99% hits; AID 624467;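 active = activation above the mean activation of all test compounds in the run plus 3 SD, cut at about 38% in these data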
Target sequence (Q96RJ0 whole entry, looked up): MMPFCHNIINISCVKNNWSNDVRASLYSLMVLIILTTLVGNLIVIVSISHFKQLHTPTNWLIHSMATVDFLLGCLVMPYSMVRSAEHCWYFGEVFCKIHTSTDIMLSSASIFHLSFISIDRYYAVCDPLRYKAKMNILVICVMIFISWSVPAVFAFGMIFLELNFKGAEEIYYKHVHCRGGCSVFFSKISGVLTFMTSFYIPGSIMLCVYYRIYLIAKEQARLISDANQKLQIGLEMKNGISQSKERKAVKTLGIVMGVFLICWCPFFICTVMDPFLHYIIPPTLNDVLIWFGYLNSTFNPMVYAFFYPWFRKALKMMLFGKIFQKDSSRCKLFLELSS
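Signal – calcium-sensitive Fluo-8 signal, excitation 470-495, emission 515-575 nm · System – RD-HGA16 (CHO) cells co-expressing Gα16 and hTAAR1 · Incubation – 17-24 h seeding, 75 min 37 °C dye, 30 min RT · Compound dosing – 3 µM single concentration · Repeats – no replicates (n 1)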
GalR3 antagonist – blocks the human galanin receptor 3. HEK293 GalR3-CNG cAMP membrane potential fluorescence; galR3 body fused to GalR1 C-terminus. inhibition, % at 3 µM. 360,000 compounds, 0.44% hits. AID 651719;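 active = inhibition above the screen-wide average plus 3 SD, cut at about 13% in these data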;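 also: forskolin and galanin both at EC90 stimulate the cells; cAMP rise reported by CNG channel membrane potential dye signal; 0% = forskolin plus galanin with DMSO and 100% = forskolin alone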
OX1R antag-2 – OX1R (human) antagonism; O43613; OX1R-expressing cells, FRET antagonist read-out; inhibition, % at 6.6 µM; 330,000 compounds, 1.8% hits; in the data active = inhibition mostly above about 38%, no sharp cut-off; inactive = mostly below about 40%;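 also: 0% = agonist challenge alone and 100% = reference antagonist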
CHO parental Ca – counter-screen for OX1R antagonists: effect in parental CHO cells | 330,000 compounds, 0.63% hits | inhibition, % at 5.6 µM | parental CHO-K1, ATP-induced calcium, Fluo-8 fluorescence;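 active = inhibition above that plate's mean sample inhibition plus 3 SD, cut at about 26% in these data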;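 also: 0% = ATP-challenged DMSO wells and 100% = DMSO wells without ATP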
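test system = CHO parental line | reagent = ATP stimulus | measured by = intracellular calcium via Fluo-8 no-wash fluorescent dye | control set = ATP and no-ATP DMSO wells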
TAAR1 antagonist – antagonists of human TAAR1. inhibition, % at 3 µM. 360,000 compounds, 1.5% hits. CHO RD-HGA16 TAAR1, Fluo-8 calcium fluorescence, antagonist. Q96RJ0. AID 624466;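 active = inhibition above a per-plate cutoff, the mean inhibition of test compounds on that plate plus 3 SD, cut at about 49% in these data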;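 also: 0% = DMSO plus EC80 beta-PEA response and 100% = DMSO alone without agonist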
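System: RD-HGA16 CHO cells with stable hTAAR1 and Gα16 | Probe or stimulus: EC80 β-phenethylamine stimulus | Dosing: 3 µM, single point | Times: Dye loading 75 min at 37 °C, then 30 min room temperature | Measured by: Fluo-8 calcium-sensitive fluorescence | Read-out basis: % inhibition of agonist calcium response | Replicates: n of 1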
OX1R Ca confirm – confirmation of human orexin 1 receptor antagonists; shares compounds with OX1R antag-1; CHO/OX1R cells, orexin A calcium Fluo-8 fluorescence; inhibition, % at 5 µM; 1,100 compounds, 38% hits; in the data active = inhibition above about 29%;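 also: 0% = agonist challenge alone and 100% = reference antagonist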
CHO Ca triplic – signal in parental CHO cells, OX1R antagonist counter-screen. shares compounds with OX1R antag-1. parental CHO-K1, ATP-induced calcium, Fluo-8 fluorescence. inhibition, % at 5.6 µM. 1,100 compounds, 9.3% hits;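 active = inhibition above a per-plate limit, the mean inhibition of that plate's test compounds plus 3 SD, cut at about 25% in these data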;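 also: 0% = ATP challenge with DMSO and 100% = DMSO without ATP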
OX1R HTRF conf – OX1R (human) antagonism, HTRF confirmed; shares compounds with OX1R antag-2; OX1R-expressing cells, HTRF antagonist assay; inhibition, % at 6.6 µM; 1,800 compounds, 49% hits; in the data active = inhibition above about 55%;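 also: CHO cells expressing OX1R stimulated with orexin A at about EC80; 0% = agonist challenge alone and 100% = reference antagonist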
CHO-K1 HTRF cnt – signal in parental CHO-K1 cells, OX1R antagonist counter-screen. shares compounds with OX1R antag-2. HTRF counterscreen. inhibition, % at 6.6 µM. 1,800 compounds, 48% hits. AID 493232; in the data active = inhibition above about 17%;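 also: 0% = agonist challenge with vehicle and 100% = vehicle alone without agonist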
Numbers without * were called inactive; . = not tested or not shown. Rows were chosen to be rich in hits. Some 4.3% of all compounds tested hit in one or more screens of this group.

SMILES | OX1R antag-1 | TAAR1 ag | GalR3 antagonist | OX1R antag-2 | CHO parental Ca | TAAR1 antagonist | OX1R Ca confirm | CHO Ca triplic | OX1R HTRF conf | CHO-K1 HTRF cnt
CCOc1ncccc1C(=O)NCC1COc2ccccc2O1 (stereo not drawn) | 30 | 2 | -4 | 81* | -24 | -3 | 27 | -2 | 69* | 0
CC1(C)CC(N2CCN(c3ccccc3)CC2)=CC(=[N+]2CCCC2)C1 | 21 | 2 | -1 | 8 | -13 | -11 | . | . | . | .
c1coc(CNc2nc3nonc3nc2NCc2ccco2)c1 | 35 | 18 | -3 | 73* | 25 | 10 | -3 | -7 | 28 | -15
CCOc1ccccc1NC(=O)CN1C(=O)NC(Cc2c[nH]c3ccccc23)C1=O (stereo not drawn) | 42* | 2 | -4 | 36* | -25 | 6 | 10 | -9 | 34 | -5
O=C(Nc1ccc2nc(-c3cccs3)c(-c3cccs3)nc2c1)N1CCOCC1 | 21 | 20 | -7 | 73* | -2 | 45 | 25 | 0 | 44 | 14
Cc1cc(SCC(=O)OC(C)C(=O)N(C)c2ccccc2)nc2ccccc12 (stereo not drawn) | 48* | 2 | -1 | 38* | -26 | 10 | 15 | 1 | 61* | 0
CC(C)c1ccc(S(=O)(=O)N2CCN(C(=O)CCc3nc4ccccc4c(=O)[nH]3)CC2)cc1 | . | 5 | -8 | . | . | 6 | . | . | . | .
COc1ccc(C2c3[nH]c4ccccc4c3C[C@H]3C(=O)N(c4ccccc4C(=O)N4CCC(C(=O)O)CC4)C(=O)N23)cc1 (stereo partly drawn) | -14 | 4 | -7 | 21 | -2 | -19 | . | . | . | .
Cc1c(NC(=O)Cn2[nH]c(=O)c3ccccc3c2=O)c(=O)n(-c2ccccc2)n1C | -7 | 2 | 5 | 6 | 4 | -8 | . | . | . | .
COc1cccc(-c2nc(CS(=O)(=O)CC(=O)Nc3cc(OC)ccc3OC)c(C)o2)c1 | 33 | 7 | -5 | 78* | -17 | -13 | 23 | -9 | 85* | 6
Cc1ccc(C(=O)CCC(=O)OCC(=O)N2c3ccccc3NC(=O)C2(C)C)cc1 | . | 6 | -2 | . | . | 44 | . | . | . | .
C=CCSC1=C(C#N)C(c2ccccc2Cl)C(C(=O)c2cccs2)C(O)(C(F)(F)F)N1 (stereo not drawn) | 42* | 7 | -2 | 104* | -21 | 56* | 79* | -13 | 89* | 7
CCOC(=O)CC(=O)CSc1ncnc2c1oc1ccccc12 | 33 | 9 | -2 | -90 | -22 | -5 | 14 | 2 | . | .
OC(CN1c2ccccc2Sc2ccccc21)Cn1nnc2ccccc21 (stereo not drawn) | 42 | 3 | -4 | 63* | -20 | -1 | 31* | -13 | 52 | 1
Cn1c(C(=O)NCC2CCCO2)cc2c(=O)n3ccccc3nc21 (stereo not drawn) | -13 | 11 | 0 | 23 | 3 | 5 | . | . | . | .
COc1ccc(N(CC(=O)Nc2ccc(OC)c(OC)c2)S(=O)(=O)c2ccccc2)cc1Cl | -33 | 1 | 7 | 6 | -16 | -4 | . | . | . | .
CCn1c2ccccc2c2cc(NC(=O)c3cccc(OC)c3OC)ccc21 | 64* | -1 | 0 | 87* | 7 | 10 | 74* | -3 | 91* | 14
COc1ccccc1C#Cc1cnc2c(c1)C(=O)N([C@H](C)CO)C[C@H](C)[C@@H](CN(C)S(=O)(=O)c1cn(C)cn1)O2 | . | 8 | -4 | . | . | 26 | . | . | . | .
CCn1ncc(CN2CCC(n3nccc3NC(=O)c3ccccc3Cl)CC2)c1C | . | 1 | -3 | . | . | 0 | . | . | . | .
COc1ccc(N(CC(=O)Nc2cccc(N(C)S(C)(=O)=O)c2)S(=O)(=O)c2ccc(C)cc2)cc1 | 27 | 12 | -5 | 28 | -4 | 19 | 10 | 1 | . | .
Cn1c(C(=O)NC2CC2)cc2c(=O)n(C)c3ccccc3c21 | -24 | 2 | 0 | 9 | -14 | -10 | . | . | . | .
Cc1c(C(=O)Nc2ccc(N3CCOCC3)cc2)oc2ccccc12 | 73* | 18 | -6 | 100* | 1 | 7 | 73* | 6 | 90* | 15
Cc1ccnc(NS(=O)(=O)c2cc([N+](=O)[O-])ccc2C)c1 | 30 | 1 | 1 | 48 | 0 | -5 | 7 | 17 | . | .
COc1ccc(OC)c(NC(=O)c2csc(Cl)c2OC)c1 | 80* | -4 | -9 | 105* | -19 | -9 | 11 | -9 | 82* | 5
O=C(CNC(=O)c1ccc(Oc2ccccc2)cc1)OCc1ccc(Br)cc1 | 34 | 2 | -2 | 8 | 17 | 7 | 8 | 3 | . | .
SMILES | OX1R antag-1 | TAAR1 ag | GalR3 antagonist | OX1R antag-2 | CHO parental Ca | TAAR1 antagonist | OX1R Ca confirm | CHO Ca triplic | OX1R HTRF conf | CHO-K1 HTRF cnt
NC(=O)Cc1nc(-c2ccccc2)cs1 | -3 | 0 | -3 | 6 | -6 | 6 | . | . | . | .
COc1ccccc1CCC(=O)OCC(=O)c1c(N)n(CC(C)C)c(=O)n(C)c1=O | 24 | 10 | -4 | 49* | 18 | 20 | 40* | 21 | 20 | 2
O=C(O)c1cccc(NC(=O)c2cn(-c3ccccc3)nc2-c2cccc(Br)c2)c1 | 30 | 4 | -12 | 17 | 18 | 36 | 27 | 33* | . | .
COc1cc(C(=O)NC2CCN(C)CC2)ccc1Nc1ncc2c(n1)N(Cc1ccccc1)CCC(=O)N2C | . | 7 | -4 | . | . | 9 | . | . | . | .
COCc1nnc(NC(=O)c2cccc(NC(=O)c3ccccc3)c2)s1 | -17 | 6 | -2 | 35 | -15 | 25 | . | . | . | .
NC(=O)C1CN(C(=O)c2cccc(S(=O)(=O)N3CCc4ccccc43)c2)c2ccccc2O1 (stereo not drawn) | 52* | 11 | 1 | 69* | -12 | -1 | 37* | -16 | 67* | -3
Cc1ccc(S(=O)(=O)N2[C@@H](c3ccccc3)C(C(=O)O)=CC[C@H]2c2cccc(C)c2)cc1 | -6 | 4 | -4 | 37 | -18 | 14 | . | . | . | .
COc1ccccc1CNS(=O)(=O)c1ccc2c(c1)CC(C)N2C(=O)C1CCC1 (stereo not drawn) | 55* | 2 | 3 | 60* | 15 | 6 | 30* | 16 | 68* | -9
Fc1cccc(-c2cc3nc(-c4ccccc4)cc(N4CCC5(CC4)OCCO5)n3n2)c1 | 46* | 2 | -1 | 72* | -18 | 10 | 52* | -20 | 40 | -11
